The structures appear in SMILES notation. Activity calls are given as the source filed them. The calls are words filed in the database; no cut-off is given here. A value given as a limit tells only on which side of the number the result lay.

This note sets out measurements from ChEMBL document CHEMBL4340559, “Design and synthesis of functionalized coumarins as potential anti-austerity agents that eliminates cancer cells' tolerance to nutrition starvation” (Bioorg Med Chem Lett, 2019).

Data set [1] concerns PANC-1. In words: Cytotoxic activity against human PANC1 cells in nutrient-rich medium measured after 24 hrs by WST8 assay. The class given is cell-based. To be noted: panc-1, 24 h. For orientation: Formazan colour is commonly taken as a measure of viable cells.
Data set [2] relates to PANC-1. In words: Antiausteritic activity against human PANC1 cells in nutrient-deprived medium measured after 24 hrs by WST8 assay. The class given is functional.
The subject of data set [3] is PANC-1. Put plainly: Inhibition of colony formation in human PANC1 cells at 25 uM in the nutrient rich DMEM media treated for 24 hrs followed by compound washout and subsequent incubation for 10 days by crystal violet staining based assay relative to untreated control. It counts as functional. A digest of the protocol: (§1)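 PANC-1 cells were exposed 24 h to 12.5, 25 or 50 μM in nutrient-rich DMEM. Medium was then replaced with fresh DMEM and cells grown 10 d to form colonies. Read-out was the average area occupied by colonies relative to untreated control wells. Three replications; significance set at p < 0.05 versus control.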

Data set [4] concerns PANC-1. In words: Antiausteritic activity against human PANC1 cells in nutrient deprived medium assessed as inhibition of cell mobility at 5 uM measured within 4 hrs by automated time-lapse microscopic method. The class given is functional, cell-based. A digest of the protocol:
(§2)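 PANC-1 cells in NDM were held in a stage-top incubator with 5 μM compound, with untreated NDM control run alongside. Images were captured every 10 min for 24 h. Mobility, shrinkage and death were followed over time.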

Data set [5] relates to PANC-1. Put plainly: Inhibition of colony formation in human PANC1 cells at 12.5 uM in the nutrient rich DMEM media treated for 24 hrs followed by compound washout and subsequent incubation for 10 days by crystal violet staining based assay relative to untreated control. The class given is functional. A digest of the protocol:
as §1

The subject of data set [6] is PANC-1. In words: Antiausteritic activity against human PANC1 cells in nutrient deprived medium assessed as cell death at 5 uM measured at 13 to 20 hrs by automated time-lapse microscopic method. It counts as functional, cell-based. A digest of the protocol:
as §2

Data set [7] has as its system PANC-1. In words: Antiausteritic activity against human PANC1 cells in nutrient deprived medium assessed as rupture of cell membrane at 1.25 uM after 24 hrs by ethidium bromide/acridine orange staining based phase contrast microscopic method. It counts as functional. A digest of the protocol: (§3)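 PANC-1 cells exposed 24 h in nutrient-deprived medium (NDM) alongside untreated control, then stained with ethidium bromide/acridine orange. AO enters all cells and fluoresces green. EB enters only dead or dying cells and fluoresces red. Cells were scored by fluorescence colour and morphology.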

Data set [8] relates to PANC-1. Put plainly: Inhibition of colony formation in human PANC1 cells at 50 uM in the nutrient rich DMEM media treated for 24 hrs followed by compound washout and subsequent incubation for 10 days by crystal violet staining based assay relative to untreated control. It counts as functional. In short, it runs like this: as §1
In data set [9] the test system is PANC-1. Put plainly: Antiausteritic activity against human PANC1 cells in nutrient deprived medium assessed as leakage of cellular contents into culture media at 1.25 uM after 24 hrs by ethidium bromide/acridine orange staining based phase contrast microscopic method. It counts as functional, cell-based. A digest of the protocol: as §3
Data set [10] deals with PANC-1. In words: Antiausteritic activity against human PANC1 cells in nutrient deprived medium assessed as appearance of rounded cells at 1.25 uM after 24 hrs by ethidium bromide/acridine orange staining based phase contrast microscopic method. It counts as functional, cell-based. A digest of the protocol: as §3
The subject of data set [11] is PANC-1. In words: Antiausteritic activity against human PANC1 cells in nutrient deprived medium assessed as cell shrinkage at 5 uM measured at 7 hrs by automated time-lapse microscopic method. The class given is functional, cell-based. In short, it runs like this: as §2
The subject of data set [12] is PANC-1. Put plainly: Antiausteritic activity against human PANC1 cells in nutrient deprived medium assessed as plasma blebbing at 1.25 uM after 24 hrs by ethidium bromide/acridine orange staining based phase contrast microscopic method. The class given is functional, cell-based. A digest of the protocol:
as §3

In data set [13] the test system is PANC-1. In words: Inhibition of colony formation in human PANC1 cells at 12.5 to 50 uM in the nutrient rich DMEM media treated for 24 hrs followed by compound washout and subsequent incubation for 10 days by crystal violet staining based assay. It counts as functional, cell-based. A digest of the protocol:
as §1

For the compound `O=C(NCCCc1ccc(Cl)cc1)c1cc2ccc(O)cc2oc1=O`, the Activity entry in the data set with PANC-1 [1] is reported as “Non-Toxic”. Besides, in the data set with PANC-1 [2], the PC50 was found to be 0.51 µM.
With `O=C(NCCCc1ccccc1)c1cc2c(O)cccc2oc1=O`, the Activity entry with PANC-1 [1] is reported as “Non-Toxic”. Besides, the PC50 with PANC-1 [2] was >100 µM.
Consider `O=C(NCCCc1ccccc1)c1cc2ccccc2oc1=O`, for which, in the data set with PANC-1 [1], the Activity entry is given as “Non-Toxic”. In addition, the PC50 with PANC-1 [2] was >100 µM.
As a reminder, the inhibition is the share of the control response that was lost under treatment. Regarding `O=C(NCCCc1ccccc1)c1cc2ccc(O)cc2oc1=O`, the inhibition at 25 µM with PANC-1 [3] was 11%. Moreover, the result in the data set on PANC-1 [4], in the data set with PANC-1 [6], in the data set on PANC-1 [7], in the data set on PANC-1 [9], in the data set with PANC-1 [10] and with PANC-1 [11] was Active. Further, the outcome in the data set on PANC-1 [12] was Active. Besides, in the data set with PANC-1 [5], the inhibition at 12.5 µM was determined as 8%. The inhibition at 50 µM in the data set on PANC-1 [8] stood at 19%. In the data set with PANC-1 [1], the Activity result is on record as “Non-Toxic”. The PC50 in the data set with PANC-1 [2] came out at 0.44 µM. Also, the inhibition result in the data set on PANC-1 [13] was “Dose-dependent effect”.
Regarding `O=C(NCCCc1ccc(Cl)cc1Cl)c1cc2ccc(O)cc2oc1=O`, in the data set on PANC-1 [1], the Activity result is given as “Non-Toxic”. In the data set with PANC-1 [2], this compound registered a PC50 of 3.45 µM.
As for `O=C(NCCCCc1ccccc1)c1cc2ccc(O)cc2oc1=O`, the Activity entry in the data set with PANC-1 [1] was “Non-Toxic”. Moreover, in the data set on PANC-1 [2], the PC50 was determined as 4.7 µM.
For `O=C(NCCc1ccccc1)c1cc2ccc(O)cc2oc1=O` the same measures were “Non-Toxic” and >100 µM.
On to `O=C(NCCCc1ccccc1)c1cc2cccc(O)c2oc1=O`, for which, in the data set with PANC-1 [1], the Activity result is “Non-Toxic”. In addition, the PC50 in the data set with PANC-1 [2] was determined as 3.28 µM.
As to `O=C(NCc1ccccc1)c1cc2ccc(O)cc2oc1=O`, the Activity result in the data set on PANC-1 [1] is recorded as “Non-Toxic”. The PC50 with PANC-1 [2] was >100 µM.
In the case of `O=C(NCCCc1cccc(Cl)c1)c1cc2ccc(O)cc2oc1=O`, in the data set with PANC-1 [1], the Activity result is “Non-Toxic”. This compound returned a PC50 in the data set with PANC-1 [2] of 3.92 µM.
In the case of `O=C(NCCCc1ccccc1)c1cc2cc(O)ccc2oc1=O`, the Activity result in the data set with PANC-1 [1] is “Non-Toxic”. Further, the PC50 in the data set on PANC-1 [2] is >100 µM.
For `O=C(NCCCC1CCCCC1)c1cc2ccc(O)cc2oc1=O`, the Activity result in the data set on PANC-1 [1] is on record as “Non-Toxic”. For the same compound, the PC50 in the data set on PANC-1 [2] worked out at 2.19 µM.
For `O=C(NCCCc1ccccc1Cl)c1cc2ccc(O)cc2oc1=O`, in that order: “Non-Toxic” and 12.6 µM.
For `O=C(NCCCc1cccc(Cl)c1Cl)c1cc2ccc(O)cc2oc1=O`, in the data set with PANC-1 [1], the Activity entry is on record as “Non-Toxic”. The PC50 in the data set on PANC-1 [2] turned out to be 7.48 µM.
